Experimental data pooled from the literature.
Each line is one published result; the experiments were not run side by side.
ABL1 non-phosphorylated: Tyrosine-protein kinase ABL1, non-phosphorylated (ABL1, Homo sapiens, UniProt P00519)

Compound	target	read-out	technique	pH	notes	Kd
NS(=O)(=O)c1ccc(C(F)(F)F)cc1	Carbonic anhydrase 2 (CA2, Homo sapiens, UniProt P00918)	binding	ITC	–	–	~0.07 µM
NS(=O)(=O)C(F)(F)F	Carbonic anhydrase 1 (CA1, Homo sapiens, UniProt P00915)	binding	ITC	pH 6	–	0.164 µM
CCCN1CCN(c2ccc(-c3cncc(Cl)c3N3CCC4(CCNC4=O)CC3)cc2)CC1	Nicotinamide phosphoribosyltransferase (NAMPT, Homo sapiens, UniProt P43490)	cell-free assay	–	–	lysate	6.42 µM
Cc1cc2nc3c(=O)[nH]c(=O)nc-3n(C[C@H](O)[C@H](O)[C@H](O)COP(=O)(O)OP(=O)(O)OC[C@H]3O[C@@H](n4cnc5c(N)ncnc54)[C@H](O)[C@@H]3O)c2cc1C	Cytotoxic granule associated RNA binding protein TIA1 (TIA1, Homo sapiens, UniProt P31483)	binding	–	–	lysate	0.038 µM
COc1cc2c(Oc3ccc4[nH]c(C)cc4c3F)ccnc2cc1OCC1(N)CC1	AMP-activated protein kinase (AMPK) alpha-1/beta-1/gamma-1 (PRKAG1/PRKAA1/PRKAB1, Homo sapiens, UniProt P54619+Q13131+Q9Y478)	binding	SPR	–	–	23.5 µM
COc1ccc2c(c1)sc(-c1ccc(N(C)C)cc1)[n+]2C	Alpha-synuclein, fibril (SNCA, Homo sapiens, UniProt P37840)	binding	SPR	–	–	72.3 µM
FC(F)(F)c1n[nH]cc1-c1nc2ccc3[nH]ncc3c2c2c1CCCC2	ABL1 non-phosphorylated	binding	competition with immobilised ligand	–	–	5.8 µM
CC#CC(=O)N1CC[C@@H](n2cc(-c3ccc(Oc4c(F)cccc4F)cc3)c3c(N)n[nH]c(=O)c32)C1	Tyrosine-protein kinase ITK/TSK (ITK, Homo sapiens, UniProt Q08881)	binding	competition with immobilised ligand	–	–	> 3 µM
Cc1cnc(-c2ccc(-c3ccc(NC(=O)Nc4c(F)cc(F)cc4F)cc3F)c3c2C(=O)NC3)[nH]1	Dual specificity mitogen-activated protein kinase kinase 6 (MAP2K6, Homo sapiens, UniProt P52564)	binding	competition with immobilised ligand	–	–	0.012 µM
Cc1ccc(NC(=O)c2ccc(CN3CCS(=N)(=O)CC3)cc2)cc1Nc1nccc(-c2cccnc2)n1	ABL1 non-phosphorylated	binding	competition with immobilised ligand	–	–	0.079 µM
Cc1cc(Nc2cc3ncccc3c(N[C@@H]3C[C@H]4CC[C@@H](C3)N4CCC#N)n2)n[nH]1	STE20-like serine/threonine-protein kinase (SLK, Homo sapiens, UniProt Q9H2G2)	binding	competition with immobilised ligand	–	–	0.11 µM
